Source: ChEMBL document CHEMBL1158492, “Triazole inhibitors of Cryptosporidium parvum inosine 5'-monophosphate dehydrogenase” (J Med Chem, 2009)

Experiments:
[1] = biological target: T1, Inosine-5'-monophosphate dehydrogenase (Cryptosporidium parvum, UniProt Q8T6T2); test: Inhibition of Cryptosporidium parvum recombinant IMPDH expressed in Escherichia coli TX685 assessed as NADH production by fluorescence assay in absence of 0.05% fatty acid free bovine serum albumin
T1 sequence (Q8T6T2 whole entry): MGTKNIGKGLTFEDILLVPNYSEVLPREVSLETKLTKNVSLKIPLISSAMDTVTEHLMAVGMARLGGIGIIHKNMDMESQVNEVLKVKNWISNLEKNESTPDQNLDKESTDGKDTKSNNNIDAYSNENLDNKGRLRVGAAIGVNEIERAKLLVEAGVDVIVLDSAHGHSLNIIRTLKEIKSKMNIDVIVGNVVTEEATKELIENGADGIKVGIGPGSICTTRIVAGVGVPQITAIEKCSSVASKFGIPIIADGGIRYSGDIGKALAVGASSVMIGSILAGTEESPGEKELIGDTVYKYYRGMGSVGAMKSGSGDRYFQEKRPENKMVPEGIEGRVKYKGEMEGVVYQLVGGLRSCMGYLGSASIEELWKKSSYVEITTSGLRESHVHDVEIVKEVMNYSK
Method in brief: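 Enzyme (10 nM) pre-incubated with inhibitor 5 min at room temperature before adding substrates (150 μM IMP, 300 μM NAD). Inhibitor range 25 pM–5 μM. NADH read by fluorescence. Initial velocities averaged over quadruplicates. IC50 from vi/vo, mean ± SD of three independent determinations.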

[2] = biological target: T1, Inosine-5'-monophosphate dehydrogenase; test: Inhibition of Cryptosporidium parvum recombinant IMPDH expressed in Escherichia coli TX685 assessed as NADH production by fluorescence assay in presence of 0.05% fatty acid free bovine serum albumin
Method in brief: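 Same IMP→XMP fluorescence (NADH) assay, with 0.05% fatty acid free BSA added. Conditions: 10 nM enzyme, 5 min room-temperature pre-incubation with inhibitor, then 150 μM IMP and 300 μM NAD. IC50 from three independent experiments, mean ± SD.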

[3] = biological target: T2, Inosine-5'-monophosphate dehydrogenase 2 (Homo sapiens, UniProt P12268); test: Inhibition of human recombinant IMPDH2 expressed in Escherichia coli guaB assessed as NADH production at 5 uM by fluorescence assay
[4] = biological target: T2, Inosine-5'-monophosphate dehydrogenase 2; test: Inhibition of human recombinant IMPDH2 expressed in Escherichia coli guaB assessed as NADH production by fluorescence assay
[5] = biological target: T1, Inosine-5'-monophosphate dehydrogenase; test: Inhibition of Cryptosporidium parvum recombinant IMPDH expressed in Escherichia coli guaB assessed as NADH production by fluorescence assay
Method in brief: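 E. coli-expressed CpIMPDH at 10 nM, preincubated with inhibitor (25 pM - 5 μM) for 5 min at room temperature before adding 150 μM IMP and 300 μM NAD. NADH read by fluorescence from initial velocities, in quadruplicate. IC50 ± SD from three independent runs, some also with 0.05% fatty-acid-free BSA.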

[6] = biological target: T3, Inosine-5'-monophosphate dehydrogenase (Cryptosporidium parvum) (UniProt Q8T6T2); test: Ratio of campaign IC50 to compound IC50 for Cryptosporidium parvum recombinant IMPDH expressed in Escherichia coli TX685 in absence of 0.05% fatty acid free bovine serum albumin
T3 sequence (whole entry): T1 sequence (Q8T6T2 whole entry)

Row | SMILES | IC50 [1] [nM] | IC50 [2] [nM] | inhibition [3] [%] | IC50 [4] [nM] | EC50 [5] [nM] | Ratio IC50 [6]
1 | C[C@@H](Oc1cccc2c1ccc[n+]2[O-])c1cn(-c2ccc(Cl)cc2)nn1 | 24 | 52 | < 10 |  |  | 
2 | CC(Oc1ccccc1)C(=O)Nc1ccc(Cl)cc1 (configuration not stated) | 3300 |  |  | > 50000 | 3300 | 
3 | CC(Oc1ccnc2ccccc12)c1cn(-c2ccc(Cl)cc2)nn1 (configuration not stated) | 24 | 230 | < 10 |  |  | 
4 | C[C@H](Oc1ccnc2ccccc12)c1cn(-c2ccc(Cl)c(Cl)c2)nn1 | 130 | 880 | < 10 |  |  | 
5 | CC(Oc1ccnc2ccccc12)c1cn(-c2ccc(Cl)c(Cl)c2)nn1 (configuration not stated) | 20 | 700 | < 10 |  |  | 
6 | C[C@H](Oc1ccnc2ccccc12)c1cn(-c2ccc(C#N)c(Cl)c2)nn1 | 600 | 2300 | < 10 |  |  | 
7 | CC(Oc1ccnc2ccccc12)c1cn(-c2ccc(C#N)cc2)nn1 (configuration not stated) | 140 | 340 | < 10 |  |  | 
8 | Clc1ccc(-n2cc(COc3ccnc4ccccc34)nn2)cc1 | 440 | 480 | < 10 |  |  | 
9 | CC(Oc1cc[n+]([O-])c2ccccc12)c1cn(-c2ccc(Cl)cc2)nn1 (configuration not stated) | 29 | 50 | < 10 |  |  | 
10 | C[C@@H](Oc1ccnc2ccccc12)c1cn(-c2ccc(C#N)c(Cl)c2)nn1 | 31 | 1100 | < 10 |  |  | 
11 | CC(C)C(Oc1cccc2ccccc12)C(=O)Nc1ccc(Cl)cc1 (configuration not stated) | 710 | 830 | < 10 |  |  | 
12 | C[C@@H](Oc1cccc2ncccc12)c1cn(-c2ccc(Cl)cc2)nn1 | 9 | 30 | < 10 |  |  | 
13 | C[C@@H](Oc1ccnc2ccccc12)c1cn(-c2ccc(Cl)c(Cl)c2)nn1 | 9 | 650 | < 10 |  |  | 
14 | CC(Oc1cccc2ccccc12)c1cn(-c2ccccc2Cl)nn1 (configuration not stated) | > 5000 |  | < 10 |  |  | 
15 | CC(C)C(Oc1cccc2ccccc12)c1cn(-c2ccc(Cl)cc2)nn1 (configuration not stated) | > 5000 |  | < 10 |  |  | 
16 | CC(Oc1cccc2ccccc12)C(=O)Nc1ccc(Cl)cc1 (configuration not stated) | 1060 | 1640 | < 10 |  |  | 3
17 | CC(Oc1ccnc2ccccc12)C(=O)Nc1ccc(Cl)cc1 (configuration not stated) | 660 | 860 | < 10 |  |  | 
18 | CC(Oc1ccc(Cl)c2ccccc12)c1cn(-c2ccc(Cl)cc2)nn1 (configuration not stated) | 87 | 3900 | < 10 |  |  | 
19 | CC(Oc1cccc2ccccc12)c1cn(-c2ccc(Cl)cc2)nn1 (configuration not stated) | 130 | 780 | < 10 |  |  | 
20 | CC(Oc1cccc2c1ccc[n+]2[O-])c1cn(-c2ccc(Cl)cc2)nn1 (configuration not stated) | 44 | 59 | < 10 |  |  | 
21 | O=C(Nc1ccc(Cl)cc1)C(Oc1cccc2ccccc12)C1CC1 (configuration not stated) | > 5000 |  | < 10 |  |  | 
22 | CC(Oc1cc[n+]([O-])c2ccccc12)c1cn(-c2ccc(Cl)c(Cl)c2)nn1 (configuration not stated) | 18 | 42 | < 10 |  |  | 
23 | C[C@@H](Oc1cc[n+]([O-])c2ccccc12)c1cn(-c2ccc(Cl)cc2)nn1 | 13 | 50 | < 10 |  |  | 
24 | O=C(Nc1ccc(Cl)cc1)C(Oc1cccc2ccccc12)c1ccccc1 (configuration not stated) | > 5000 |  | < 10 |  |  | 
25 | CC(Oc1ccnc2ccccc12)c1cn(-c2ccc(C#N)c(Cl)c2)nn1 (configuration not stated) | 40 | 1400 | < 10 |  |  | 
